Test results: ChEMBL document CHEMBL1149791, “Evaluation of myorelaxant activity of 7-substituted hexahydroquinoline derivatives in isolated rabbit gastric fundus” (2008)
Calls of active or inactive are those of the source. The calls are words filed in the database; no cut-off is given here.

Columns and labels:
[1] = system: Stomach; experiment: Inhibition of electrical field stimulation-induced neurogenic contractions in New Zealand white rabbit gastric fundus smooth muscle; type: functional
[2] = system: Stomach; experiment: Inhibition of neostigmine-induced neurogenic contractions in New Zealand white rabbit gastric fundus smooth muscle; type: functional, tissue-based; details: Oryctolagus cuniculus
Procedure, shortened: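 Longitudinal gastric fundus strips (about 15–20 mm × 2 mm) from New Zealand white rabbits (2.5–3 kg), taken after i.v. pentobarbital. Strips were held in Krebs–Henseleit organ baths at 1 g basal tension and equilibrated 60 min. Contractions were evoked by electrical field stimulation through platinum electrodes (1 ms pulses, 60 V, 8 Hz) with neostigmine 10^-6 M. Compounds were dissolved in DMSO.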

[3] = system: Stomach; experiment: Reversal of inhibition of electrical field stimulation-induced neurogenic contractions in New Zealand white rabbit gastric fundus smooth muscle in presence of glibenclamide; type: functional, Oryctolagus cuniculus
[4] = system: Stomach; experiment: Myorelaxant activity against noradrenaline-induced contractions in New Zealand white rabbit gastric fundus smooth muscle; type: functional, Oryctolagus cuniculus
Procedure, shortened: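 Longitudinal fundus strips (15-20 mm x 2 mm) were equilibrated 60 min at 1 g basal tension in Krebs-Henseleit solution, with the solution changed every 15 min. L-NAME 10^-4 M and indomethacin 10^-5 M were added 20 min before precontraction. Strips were precontracted with noradrenaline 10^-5 M. Compounds in DMSO were added cumulatively, each step after a plateau. pD2 and Em (at 3 x 10^-4 M) are mean ± S.E., n = 6.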

[5] = system: Stomach; experiment: Myorelaxant activity against noradrenaline-induced contractions in New Zealand white rabbit gastric fundus smooth muscle in presence of glibenclamide; type: functional, tissue-based; details: Oryctolagus cuniculus

For `CN1[C@@H]2CC[C@H]1CC(OC(=O)[C@H](CO)c1ccccc1)C2` (some centres undefined), the Activity ([1]; Oryctolagus cuniculus) was “Active” and the Activity [2] was “Active”.

In the case of `NC1=N[C@H](O)[C@H]2[C@H]3O[C@]4(O)O[C@@H]([C@@H](O)[C@@]2(N1)[C@@H]4O)[C@]3(O)CO`, the Activity ([1]; Oryctolagus cuniculus) is reported as “Active”.

`CC(N/C(=N\C#N)Nc1ccncc1)C(C)(C)C` (centres undefined) [PINACIDIL ANHYDROUS] was tested, and the pD2 [1] was 7.49, the Emax ([1]; Oryctolagus cuniculus, Stomach) was 76.3% and the “inhibition (INH)” value [3] was 32.18%. For the same compound, the pD2 [4] was 5.03, the Emax ([4]; Oryctolagus cuniculus, Stomach) was 71.2% and the Activity [5] was “Active”.
